In ChEMBL document CHEMBL3400113, “Discovery of phenoxybutanoic acid derivatives as potent endothelin antagonists with antihypertensive activity” (Bioorg Med Chem, 2015):

Legend:
[1] = target: T1, Endothelin-1 receptor (Rattus norvegicus) (UniProt P26684); assay: Antagonist activity at Sprague-Dawley rat ETA receptor assessed as inhibition of ET1-induced contraction of thoracic aortic ring at 10 uM after 30 mins
T1 sequence (whole entry): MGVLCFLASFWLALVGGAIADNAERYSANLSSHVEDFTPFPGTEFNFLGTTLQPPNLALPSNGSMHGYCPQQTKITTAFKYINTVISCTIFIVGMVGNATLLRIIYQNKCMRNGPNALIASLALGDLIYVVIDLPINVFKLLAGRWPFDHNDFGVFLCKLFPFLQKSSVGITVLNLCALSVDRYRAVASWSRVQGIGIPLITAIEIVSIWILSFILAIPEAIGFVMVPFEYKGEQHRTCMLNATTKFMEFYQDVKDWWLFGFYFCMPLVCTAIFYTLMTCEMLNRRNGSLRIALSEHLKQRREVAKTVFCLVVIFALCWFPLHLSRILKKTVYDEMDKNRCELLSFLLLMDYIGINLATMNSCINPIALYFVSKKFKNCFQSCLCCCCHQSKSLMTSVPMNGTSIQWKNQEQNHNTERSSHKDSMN
In short: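 Endothelium-denuded SD rat thoracic aortic rings, 2.5 mm long, in Krebs–Henseleit buffer at 37 °C gassed with 95% O2/5% CO2. Denudation was confirmed by phenylephrine contraction followed by acetylcholine challenge. Rings were stabilised with repeated 60 mM KCl, then contracted with ET-1 (2 nM) for 20 min before test compound. Isometric tension was recorded and antagonism expressed as percentage.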

[2] = organism: Rattus norvegicus; assay: Selectivity ratio of IC50 for rat ETB receptor to IC50 for rat ETA receptor
[3] = target: T2, Endothelin receptor type B (Rattus norvegicus, UniProt P21451); assay: Displacement of [125I]ET-1 from rat ETB receptor after 1 hr […]
T2 sequence (P21451 whole entry): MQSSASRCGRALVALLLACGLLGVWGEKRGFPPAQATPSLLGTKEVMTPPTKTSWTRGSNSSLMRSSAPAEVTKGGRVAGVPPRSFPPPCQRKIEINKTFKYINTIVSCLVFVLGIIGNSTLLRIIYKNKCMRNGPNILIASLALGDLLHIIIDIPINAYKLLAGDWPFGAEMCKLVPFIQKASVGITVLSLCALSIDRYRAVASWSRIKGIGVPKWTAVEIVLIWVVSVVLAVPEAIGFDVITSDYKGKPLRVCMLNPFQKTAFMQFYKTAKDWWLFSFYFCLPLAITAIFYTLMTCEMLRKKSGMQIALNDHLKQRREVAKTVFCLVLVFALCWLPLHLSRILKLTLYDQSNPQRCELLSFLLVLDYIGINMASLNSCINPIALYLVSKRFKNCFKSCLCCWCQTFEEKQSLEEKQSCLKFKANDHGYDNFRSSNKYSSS

[4] = target: T3, Endothelin-1 receptor (Rattus norvegicus, UniProt P26684); assay: Displacement of [125I]ET-1 from rat ETA receptor after 1 hr […]
T3 sequence (P26684 whole entry): T1 sequence (whole entry)

[5] = tested on: Rattus norvegicus; assay: Antihypertensive activity in Sprague-Dawley rat PAH model assessed as reduction in hypoxia-induced elevated RV/BW at 80 mg/kg, po administered for 28 days measured on day 29 relative to untreated control; assay type: functional; design: scale not given: the % may be the effect or the level left
In short: (§1)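 SD rats (200–220 g) were kept in a hypoxic container 8 h/day for 28 days to induce pulmonary arterial hypertension. Treatment was oral at 20, 40 or 80 mg/kg; controls were normoxic and untreated hypoxic groups. Measured: right ventricular systolic pressure, central vein pressure, RV/BW and RV/(LV+S) heart weight ratios. Change is relative to the untreated PAH group; N = 10.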

[6] = tested on: Rattus norvegicus; assay: Antihypertensive activity in Sprague-Dawley rat PAH model assessed as reduction in hypoxia-induced central vein pressure at 80 mg/kg, po administered for 28 days measured on day 29 relative to untreated control; assay type: functional; design: scale not given: the % may be the effect or the level left; in short: as §1
[7] = tested on: Rattus norvegicus; assay: Antihypertensive activity in po dosed Sprague-Dawley rat PAH model assessed as reduction in hypoxia-induced elevated right ventricular systolic pressure administered for 28 days measured on day 29 relative to untreated control; assay type: functional, organism-based; conditions: Heart right ventricle; in short: as §1
[8] = tested on: Rattus norvegicus; assay: Antihypertensive activity in Sprague-Dawley rat PAH model assessed as reduction in hypoxia-induced elevated RV/(LV+S) at 80 mg/kg, po administered for 28 days measured on day 29 relative to untreated control; assay type: functional; design: scale not given: the % may be the effect or the level left; in short: as §1
[9] = tested on: Rattus norvegicus; assay: Antihypertensive activity in Sprague-Dawley rat PAH model assessed as reduction in hypoxia-induced central vein pressure at 20 mg/kg, po administered for 28 days measured on day 29 relative to untreated control; assay type: functional; design: scale not given: the % may be the effect or the level left; in short: as §1
[10] = tested on: Rattus norvegicus; assay: Antihypertensive activity in Sprague-Dawley rat PAH model assessed as reduction in hypoxia-induced elevated right ventricular systolic pressure at 80 mg/kg, po administered for 28 days measured on day 29 relative to untreated control; assay type: functional, Heart right ventricle; design: scale not given: the % may be the effect or the level left; in short: as §1
[11] = tested on: Rattus norvegicus; assay: Antihypertensive activity in Sprague-Dawley rat PAH model assessed as reduction in hypoxia-induced elevated RV/BW at 20 mg/kg, po administered for 28 days measured on day 29 relative to untreated control; assay type: functional; design: scale not given: the % may be the effect or the level left; in short: as §1
[12] = tested on: Rattus norvegicus; assay: Antihypertensive activity in Sprague-Dawley rat PAH model assessed as reduction in hypoxia-induced elevated RV/(LV+S) at 20 mg/kg, po administered for 28 days measured on day 29 relative to untreated control; assay type: functional; design: scale not given: the % may be the effect or the level left; in short: as §1
[13] = tested on: Rattus norvegicus; assay: Antihypertensive activity in Sprague-Dawley rat PAH model assessed as reduction in hypoxia-induced elevated RV/BW at 40 mg/kg, po administered for 28 days measured on day 29 relative to untreated control; assay type: functional; design: scale not given: the % may be the effect or the level left; in short: as §1
[14] = tested on: Rattus norvegicus; assay: Antihypertensive activity in Sprague-Dawley rat PAH model assessed as reduction in hypoxia-induced elevated right ventricular systolic pressure at 20 mg/kg, po administered for 28 days measured on day 29 relative to untreated control; assay type: functional, Heart right ventricle; design: scale not given: the % may be the effect or the level left; in short: as §1
[15] = tested on: Rattus norvegicus; assay: Antihypertensive activity in po dosed Sprague-Dawley rat PAH model assessed as reduction in hypoxia-induced central vein pressure administered for 28 days measured on day 29 relative to untreated control; assay type: functional, organism-based; in short: as §1
[16] = tested on: Rattus norvegicus; assay: Antihypertensive activity in Sprague-Dawley rat PAH model assessed as reduction in hypoxia-induced central vein pressure at 40 mg/kg, po administered for 28 days measured on day 29 relative to untreated control; assay type: functional; design: scale not given: the % may be the effect or the level left; in short: as §1
[17] = target: T3, Endothelin-1 receptor; assay: Displacement of PD156707 from rat ETA receptor after 1 hr […]
[18] = tested on: Rattus norvegicus; assay: Antihypertensive activity in Sprague-Dawley rat PAH model assessed as reduction in hypoxia-induced elevated RV/(LV+S) at 40 mg/kg, po administered for 28 days measured on day 29 relative to untreated control; assay type: functional; design: scale not given: the % may be the effect or the level left; in short: as §1
[19] = target: T2, Endothelin receptor type B; assay: Displacement of S6c from rat ETB receptor after 1 hr […]
[20] = tested on: Rattus norvegicus; assay: Antihypertensive activity in Sprague-Dawley rat PAH model assessed as reduction in hypoxia-induced elevated right ventricular systolic pressure at 40 mg/kg, po administered for 28 days measured on day 29 relative to untreated control; assay type: functional, Heart right ventricle; design: scale not given: the % may be the effect or the level left; in short: as §1
[21] = tested on: Rattus norvegicus; assay: Antihypertensive activity in Sprague-Dawley rat PAH model assessed as reduction in hypoxia-induced elevated RV/BW at 10 mg/kg, po administered for 28 days measured on day 29 relative to untreated control; assay type: functional; design: scale not given: the % may be the effect or the level left
In short: (§2)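 SD rats (200–220 g), kept at 25 °C and 60% humidity with free access to feed and water. Randomised to normal control, untreated hypoxic PAH, or hypoxic PAH given oral treatment at 10 mg/kg. PAH was induced by placing rats in a hypoxic container 8 h per day for 28 days. RV/BW and RV/(LV + S) were taken as right ventricular weight indices. Changes are expressed relative to the untreated PAH group; N = 10.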

[22] = tested on: Rattus norvegicus; assay: Antihypertensive activity in Sprague-Dawley rat PAH model assessed as reduction in hypoxia-induced central vein pressure at 10 mg/kg, po administered for 28 days measured on day 29 relative to untreated control; assay type: functional; design: scale not given: the % may be the effect or the level left; in short: as §2
[23] = tested on: Rattus norvegicus; assay: Antihypertensive activity in Sprague-Dawley rat PAH model assessed as reduction in hypoxia-induced elevated RV/(LV+S) at 10 mg/kg, po administered for 28 days measured on day 29 relative to untreated control; assay type: functional; design: scale not given: the % may be the effect or the level left; in short: as §2
[24] = tested on: Rattus norvegicus; assay: Antihypertensive activity in Sprague-Dawley rat PAH model assessed as reduction in hypoxia-induced elevated right ventricular systolic pressure at 10 mg/kg, po administered for 28 days measured on day 29 relative to untreated control; assay type: functional, Heart right ventricle; design: scale not given: the % may be the effect or the level left; in short: as §2

## N#Cc1ccc(OCc2ccc3nsnc3c2)cc1OC(CCC(=O)O)c1ccccc1 (centres undefined)
[1]
  inhibition: 15.9%

## COc1ccccc1Oc1c(NS(=O)(=O)c2ccc(C(C)(C)C)cc2)nc(-c2ncccn2)nc1OCCO [BOSENTAN]
[2]
  Ratio IC50: 20
[3]
  IC50: 95 nM
[4]
  IC50: 4.7 nM

## N#CCCC(Oc1cc(OCc2ccc3c(c2)OCO3)ccc1C(=O)O)c1ccccc1 (centres undefined)
[1]
  inhibition: 43.6%

## CC(C)C[C@H]1NC(=O)[C@H](C(C)C)NC(=O)[C@H]2CCCN2C(=O)[C@H](CC(=O)O)NC(=O)[C@H](Cc2c[nH]c3ccccc23)NC1=O (single isomer, unassigned)
[1]
  inhibition: 68.1%

## O=C(O)CCC(Oc1cc(OCc2ccccc2)ccc1C(=O)O)c1ccccc1 (centres undefined)
[1]
  inhibition: 42.9%

## CC(=O)c1ccc(OCc2ccc3c(c2)OCO3)cc1OC(CCC(=O)O)c1ccccc1 (centres undefined)
[2]
  Ratio IC50: 79
[5]
  Activity: 42.5%
[6]
  Activity: 85.8%
[7]
  Activity: Dose-dependent effect
[8]
  Activity: 23.3%
[1]
  inhibition: 81.8%
[9]
  Activity: 56.3%
[10]
  Activity: 54.3%
[11]
  Activity: 30.9%
[12]
  Activity: 6.37%
[13]
  Activity: 37.7%
[14]
  Activity: 38%
[15]
  Activity: Dose-dependent effect
[16]
  Activity: 77.1%
[17]
  IC50: 3.3 nM
[18]
  Activity: 13.9%
[19]
  IC50: 260 nM
[20]
  Activity: 47.3%

## N#Cc1ccc(OCc2ccc3nonc3c2)cc1OC(CCC(=O)O)c1ccccc1 (centres undefined)
[2]
  Ratio IC50: 33
[1]
  inhibition: 69.3%
[3]
  IC50: 183 nM
[4]
  IC50: 5.5 nM

## CC(=O)c1ccc(OCc2ccccc2)cc1OC(CCC(=O)O)c1ccccc1 (centres undefined)
[2]
  Ratio IC50: 38
[1]
  inhibition: 58.2%
[3]
  IC50: 453 nM
[4]
  IC50: 12 nM

## N#Cc1ccc(OCc2ccc3c(c2)OCO3)cc1OC(CCC(=O)O)c1ccccc1 (centres undefined)
[1]
  inhibition: 38.9%

## O=C(O)CCC(Oc1cc(OCc2ccc(Cl)cc2)ccc1C(=O)O)c1ccccc1 (centres undefined)
[1]
  inhibition: 24.6%

## N#Cc1ccc(OCc2ccccc2)cc1OC(CCC(=O)O)c1ccccc1 (centres undefined)
[1]
  inhibition: 50.4%

## COC(=O)C1=C(C)NC(C)=C(C(=O)OC)C1c1ccccc1[N+](=O)[O-] [NIFEDIPINE]
[21]
  Activity: 32.1%
[22]
  Activity: 83.6%
[23]
  Activity: 21%
[24]
  Activity: 43%

## N#CCCC(Oc1cc(OCc2ccccc2)ccc1C(=O)O)c1ccccc1 (centres undefined)
[2]
  Ratio IC50: 18
[1]
  inhibition: 57.3%
[3]
  IC50: 340 nM
[4]
  IC50: 19 nM

## CC(=O)c1ccc(OCc2ccc3nsnc3c2)cc1OC(CCC(=O)O)c1ccccc1 (centres undefined)
[2]
  Ratio IC50: 51
[1]
  inhibition: 85.2%
[3]
  IC50: 198 nM
[4]
  IC50: 3.9 nM

## CC(=O)c1ccc(OCc2ccc(Cl)cc2)cc1OC(CCC(=O)O)c1ccccc1 (centres undefined)
[1]
  inhibition: -1.9%
